From PubChem
CHOP inhibitor: CHOP inhibition in unfolded protein response | hit rate 3.8% among 220,000 | CHO-K1 CHOP-promoter luciferase, tunicamycin-induced, 15-18 h | inhibition, % at 10 µM | AID 2732;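 active = compounds that reduced the stress-induced luciferase reporter signal by more than about 70% of percent inhibition, limit read from the data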;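 also: 0% = tunicamycin plus vehicle and 100% = wells without tunicamycin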
NR3A LBD binder: modulators (binders) of human NR3A ligand-binding domain. NR3A LBD differential scanning fluorimetry, Tm shift; 0% = protein alone, 100% = glycine-bound protein. Tm shift relative to glycine control, % at 25 µM. hit rate 2.5% among 340,000. AID 1259313;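 active = melting temperature shift of at least 10% of the positive control shift, at one fixed dose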
XBP1 UPR activ: activators of adaptive arm of unfolded protein response (XBP1) | CHO-XBP1 luciferase reporter, IRE1-XBP1 UPR activation, luminescence; percent of tunicamycin response, DMSO as zero | activation, % at 20 µM | hit rate 0.33% among 330,000;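 active = versus positive control, 20 µM dose yields 30% or more activation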;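 also: 100% = tunicamycin at 10 µg/mL and 0% = DMSO only wells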
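incubation = overnight seeding at 37 °C, 6 h compound treatment at 37 °C | assay system = CHO-XBP1 cells stably carrying IRE1-XBP1-driven luciferase reporter | input = 1000 cells per well | detection = luciferase luminescence | dosing = single point, 20 µM final compound, 1% DMSO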
CHOP UPR activ: activators of apoptotic arm of unfolded protein response (CHOP); activation, % at 10 µM; CHO-CHOP luciferase reporter, UPR activation, luminescence; percent of tunicamycin response over DMSO baseline; hit rate 0.34% among 330,000;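 active = at 10 µM dose, activation of 40% or more, normalized to positive control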;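 also: 100% = tunicamycin at 10 µg/mL and 0% = DMSO alone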
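measured by = luciferase luminescence | assay system = CHO-CHOP cells, stable luciferase reporter of PERK-eIF2a-CHOP signalling | amount = 500 reporter cells seeded per well | timing = 6 h compound exposure at 37 °C after overnight seeding | controls = positive tunicamycin 10 µg/mL, negative DMSO alone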
aDG glyco up: increases alpha dystroglycan glycosylation. Pro5-aDG cells, alpha-DG glycosylation AlphaScreen (IIH6); 0% Pro5, 100% B10-LARGE cell signal. activation, % at 10 µM. hit rate 0.22% among 360,000. AID 624168;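 active = activation of at least 8% versus controls, or a plate z-score of at least 8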;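 also: Pro5 are CHO cells carrying HIG-tagged alpha-DG that lacks glycosylation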
MPTP block: permeability transition pore inhibition. isolated mouse mitochondria, Ca2+ swelling absorbance, 30 min. inhibition, % at 10 µM. hit rate 1.4% among 360,000;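 active = inhibition of 50% or more, scaled per plate between neutral and stimulator controls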;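 also: 0% = DMSO wells given calcium and 100% = 1 mM EGTA wells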
MPTP counter: membrane potential counter-screen of mitochondrial pore inhibitors; AID 624504; shares compounds with MPTP block; hit rate 78% among 5,000; isolated mitochondria, Rhodamine 123 fluorescence; inhibition, % at 10 µM; in the data active = inhibition above about 22%;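 also: 0% = DMSO vehicle and 100% = positive control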
MPTP swell DR: dose response confirmation of mitochondrial permeability transition pore inhibitors; shares compounds with MPTP block; isolated mitochondria swelling, absorbance; IC50, µM; hit rate 58% among 780; AID 651561; in the data active = IC50 below about 20 µM
MPTP cs DR: MPTP inhibitor counter-screen activity, dose response; shares compounds with MPTP block; IC50, µM; hit rate 49% among 780; isolated mitochondria counterscreen, fluorescence read-out; in the data active = IC50 below about 80 µM
* marks the source's active call; other numbers are inactive results; i = inactive; / = no result shown. Sampled rows, rich in hits. Any-hit rate of the full collection: about 5.6%.

SMILES | CHOP inhibitor | NR3A LBD binder | XBP1 UPR activ | CHOP UPR activ | aDG glyco up | MPTP block | MPTP counter | others
COc1ccc(NC(=S)Nc2cccc(C(F)(F)F)c2)c(C)c1 | 50 | -2 | 1 | -2 | 0 | 78* | 104*
O=C(NCc1ccccn1)Nc1cc(Cl)cc(Cl)c1 | / | -5 | -4 | -1 | 0 | 83* | 100*
Cn1ncc(Cl)c1C(=O)N1CCN(C(=O)c2ccco2)CC1 | 17 | -1 | / | / | 0 | 73* | -1 | MPTP swell DR=>100;MPTP cs DR=>80
O=C(Nc1ccc([N+](=O)[O-])cc1)N1CCCCCC1 | / | 0 | 2 | 4 | 0 | 62* | 96*
COc1cccc(NC(=S)Nc2ccc(Br)cc2Cl)c1 | -6 | -12 | 0 | 0 | 0 | 56* | 69*
CCn1nc([N+](=O)[O-])c(C(C#N)c2nc3ccccc3n2C)c(Cl)c1=O (stereo unspecified) | 34 | -2 | -2 | -1 | 0 | 54* | 67*
C[C@@H]1CN([C@@H](C)CO)S(=O)(=O)c2ccc(Br)cc2O[C@H]1CN(C)C(=O)Nc1ccc2c(c1)OCO2 | / | / | / | / | 0 | -1 | /
CN1CCN(C(=O)c2ccc3c(=O)n(Cc4ccc(Cl)cc4)c(=S)[nH]c3c2)CC1 | 9 | -6 | -3 | -1 | 2 | 93* | -13 | MPTP swell DR=18*;MPTP cs DR=>80
C=CCCC(=O)N1C[C@H]2CON(C)[C@H]2C[C@H]1c1cccc(N2CCOCC2)c1 | / | / | / | / | 0 | -2 | /
O=C(COc1ccccc1Cl)Nc1nnc(S(=O)(=O)N2CCCCCC2)s1 | / | 0 | -1 | 0 | 0 | 6 | /
COc1ccc(-c2cn3c(C)c(C(=O)Nc4ccncc4)sc3n2)cc1 | 65 | 8 | -2 | 7 | 4 | 1 | /
CC(=O)Nc1ccc(/C=C/c2ccc3c([N+](=O)[O-])cccc3n2)cc1 | -12 | -1 | 5 | 2 | 0 | 0 | /
Cc1cc(C(=O)CSc2nnc(-c3ccccc3F)o2)c(C)n1Cc1cccs1 | 38 | -1 | -1 | -3 | 0 | 54* | 29*
CC(C)(C)c1ccc(C(=O)C2CCCN(C(=O)c3ccccn3)C2)cc1 (stereo unspecified) | / | 0 | -5 | 2 | 0 | 70* | 93*
CN(C)S(=O)(=O)c1ccc(C(=O)NCc2nnc(SCC(=O)NCc3ccco3)o2)cc1 | / | 0 | -2 | 3 | 0 | -1 | /
c1ccc(CCNc2ncnc3sccc23)nc1 | 26 | -1 | 3 | 4 | 0 | 61* | 16 | MPTP swell DR=i;MPTP cs DR=52*
COc1ccccc1NC(=O)N(C)C[C@@H]1OCc2cnnn2CCCC(=O)N([C@@H](C)CO)C[C@H]1C | / | / | / | / | 0 | -4 | /
CN(C(=O)c1cccc(S(=O)(=O)N2CCCC2)c1)C1CCCCC1 | / | -4 | 2 | -1 | 0 | -2 | /
Cc1ccccc1NC(=O)/C=C1\SC(=O)NC1=O | -11 | 1 | -5 | -1 | 0 | 0 | /
CCCCOc1ncnc2c1[nH]c1ccc(C)cc12 | 57 | 1 | 1 | 8 | 3 | 83* | 56*
CCN(CC(=O)NCCc1ccc(S(N)(=O)=O)cc1)Cc1ccccc1 | / | 2 | -2 | 1 | 0 | 0 | /
COc1ccc(S(=O)(=O)C(C#N)c2nc3ccccc3nc2N2CCC(C)CC2)cc1 (stereo unspecified) | / | / | 9 | 2 | / | / | /
Cc1cc(C)nc(NS(=O)(=O)c2ccc(NC(=O)c3ccccc3[N+](=O)[O-])cc2)n1 | / | -2 | -3 | 0 | 0 | 0 | /
COc1ccc(C(=O)CSc2[nH]c(=O)cc(C(F)(F)F)c2C#N)cc1 | -1 | 4 | -1 | 1 | 0 | 85* | 76*
COCC(=O)Oc1c(Sc2ccccc2[N+](=O)[O-])c(C)nn1C(C)(C)C | 29 | 2 | -3 | 1 | 0 | 60* | 62*
SMILES | CHOP inhibitor | NR3A LBD binder | XBP1 UPR activ | CHOP UPR activ | aDG glyco up | MPTP block | MPTP counter | others
CCCn1c(N)c(C(=O)CSc2nnc(C3CC3)n2Cc2ccccc2)c(=O)n(C)c1=O | / | 0 | -2 | 1 | 0 | -1 | /
COC(=O)c1ccc(NC(=O)CC(=O)Nc2ccc(C(=O)OC)cc2)cc1 | / | 0 | -8 | 0 | 0 | 1 | /
CCn1cc([N+](=O)[O-])c(C(=O)N2N=C(c3ccc(O)c(OC)c3)CC2c2ccccc2O)n1 (stereo unspecified) | 35 | -13 | 0 | 2 | 0 | 2 | /
COc1ccc(-c2csc3nc(C(C)C)oc(=O)c23)cc1OC | 11 | -1 | 3 | -1 | 0 | -2 | /
Cc1ccccc1-c1n[nH]c(=S)n1/N=C/c1c(C)nn(-c2ccccc2)c1C | 30 | 5 | 2 | -1 | 0 | 2 | /
CCc1cccc(NC(=O)Cn2cc(C=O)c3ccccc32)c1 | 52 | -1 | 1 | -3 | 1 | 73* | 50*
CC(C)c1ccc(NC(=O)c2snc3ccc(Cl)cc23)cc1 | 79* | 10* | 11 | 6 | 0 | 74* | 74*
O=C(Nc1cccc(C(F)(F)F)c1)OCCN1CCN(Cc2ccccc2)CCC1=O | -3 | -2 | -2 | -4 | 0 | 98* | 90*
CCN1CCN(CCCNC(=O)C2CCCN(c3nc4c(C)cc(C)cc4s3)C2)CC1 (stereo unspecified) | / | 7 | 3 | 3 | 0 | 20 | /
O=C(Nc1cccc(Cl)c1)N1CCSc2cc(Cl)ccc21 | 58 | 4 | -6 | 1 | 0 | 76* | 88*
Cc1ccc(NC(=S)NNC(=O)c2cccc([N+](=O)[O-])c2)cc1Cl | 11 | 12* | 0 | 1 | 0 | 79* | 65*
Cc1ccc(CNc2nc(Cl)c(C#N)s2)cc1 | 18 | -32 | 1 | 6 | 1 | 67* | 77*
CC(=O)Nc1ccc(S(=O)(=O)Nc2cccc3cccnc23)cc1 | / | 3 | 0 | -1 | 0 | -2 | /
N#CCC(=O)NCCCOC(=O)Nc1ccc(Cl)c(Cl)c1 | 40 | -3 | 0 | 0 | 0 | 79* | 86*
CC1=CC(C)(C)N=C(Nc2nc(C)c3cc(C)cc(C)c3n2)N1 | 13 | -8 | -2 | 1 | 1 | 95* | 101*
CCOc1ccc(C(=O)OC(C)CN2CCN(C)CC2)cc1 (stereo unspecified) | / | -2 | 13 | 2 | 0 | 0 | /
O=C(CCCCCCN1C(=O)c2ccccc2C1=O)Nc1nccs1 | 15 | 2 | -2 | -1 | 0 | 66* | -1 | MPTP swell DR=>100;MPTP cs DR=>80
